Experimental data published in PubChem BioAssay.
Active and inactive are the calls of the source.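 The calls were made as follows, unless noted: active = inhibition above 20% together with a positive visual image hit; inconclusive = visual image hit but inhibition not above 20%; inactive = no visual image hit.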

How the values were obtained:
[1] = inhibitors of TNFa-induced NFkB p65 translocation, primary screen, imaging, HUVEC, MLSMR starter and 10KST1 sets (AID 438); details: HUVEC TNFa-induced p65 nuclear translocation; cell count: measured here: nuclei count (cytotoxicity indicator), at 2.08 µM; inhibition: at 2 µM, stronger effect = higher value, 0% TNFa-plus-vehicle, 100% no-TNFa wells;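 also: compound added about 3h40 before a 20 min TNFalpha stimulation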;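 as to inhibition: signal is the nuclear over cytoplasmic p65 intensity ratio per well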
[2] = inhibitors of mutant huntingtin aggregation, primary screen, imaging, exon1htt(103Q)mCFP cells, high-content imaging (AID 483;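 active = visual image review flags a hit and inhibition of aggregation exceeds 20%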;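 also: compound exposure lasted 3 days before fixation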;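 as to nuclei count: percent of the per-plate median nuclei count of sample wells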); details: exon1htt(103Q)mCFP cell line, aggregate imaging, at 2 µM; inhibition of aggregation: stronger effect = higher value; nuclei count: measured here: cell count, toxicity
[3] = inhibitors of E-selectin induction by TNFa, primary screen, imaging, HUVEC, immunofluorescence, MLSMR starter and 10KST1 sets (AID 487;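 active = visually confirmed hit in the image check and inhibition above 20%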;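 as to inhibition: signal is fraction of cell area covered by stained E-selectin grains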;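 as to nuclei count: 100% = median nuclei count of all wells on the same plate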); details: HUVEC TNFalpha-induced E-selectin immunofluorescence imaging, at 2 µM; inhibition: stronger effect = higher value; nuclei count: measured here: cell number, toxicity
[4] = target: Voltage-gated potassium channel subunit beta-2 (Rattus norvegicus) (UniProt P62483); test: KvBeta enzyme negative modulators, primary screen, biochemical, NADPH fluorescence (AID 622;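 active = fluorescence slope higher than the sample average by over 3 SD, cut at about -0.22 in these data, passing the limit was not always enough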;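 also: slope of raw intensity against log time taken from 70 to 1610 s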); details: recombinant KvBeta, 4-cyanobenzaldehyde reduction, at 10 µM, stronger effect = higher value
[5] = target: Voltage-gated potassium channel subunit beta-2 (Rattus norvegicus) (UniProt P62483); test: KvBeta positive modulators, primary screen, biochemical, NADPH fluorescence (AID 623;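 active = NADPH fluorescence slope more negative than the mean of all samples by about 3 SD, 99.7% confidence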;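 also: fluorescence intensity change per second fitted from 20 to 320 s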); details: Recombinant KvBeta, NADPH fluorescence decrease slope, 10 min; at 10 µM; stronger effect = lower value
[6] = target: Alpha-2C adrenergic receptor (Homo sapiens) (UniProt P18825); test: modulators of alpha2C/GIRK thallium flux, primary screen, cell-based, HEK293 alpha2C/GIRK1/2 (AID 624;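 active = fluorescence slope after compound addition differing from the mean of all screened samples at 99.7% confidence, in either direction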;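 also: slope of fluorescence ratio to pre-addition baseline per second over 15 to 24 s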); details: thallium flux BTC fluorescence, at 10 µM, actives lie on both sides
[7] = inhibitors of larval lipid processing in zebrafish, primary screen, whole organism, PED6 fluorescence, gall bladder and intestine (AID 686;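 active = a full or partial loss of lipid-probe fluorescence in the fish gall bladder, intestine or both, judged by eye; inactive = no fluorescence loss, or compound toxic to the fish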;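 also: larvae 5 to 7 days old with five fish per well; signal comes from phospholipase A2 cleavage of quenched PED6 carried via bile; overnight exposure to compound and PED6 before scoring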); details: Zebrafish larvae PED6 lipid processing, fluorescence scoring; screened at 20 µM (by protocol)
Procedure, shortened: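 System: live zebrafish larvae aged 5-7 days, whole organism; measure: graded gall bladder and intestinal fluorescence inhibition per well; incubation: overnight exposure; reagent: ingested quenched lipid PED6 at 100 nM; signal: By-eye fluorescence microscopy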

[8] = inhibitors of Sendai virus-induced IRF3 signaling, primary screen, TLR/RLR signaling modifier project, cell-based, Sendai virus stimulus, luciferase, 10K MLSCN set (AID 602276;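 active = inhibition at or above 50% at 10 µM; inactive = inhibition below 50%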;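 also: firefly luciferase from ISG56 promoter only with Renilla not read in this screen; 0% = Sendai virus plus DMSO and 100% = medium plus DMSO without virus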); details: HEK293 RL24 IRF3 luciferase reporter, at 10 µM, stronger effect = higher value
[9] = inhibitors of poly I:C-induced TLR3 signaling, primary screen, cell-based, poly I:C stimulus, luciferase, 10K MLSCN set (AID 602277;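 active = inhibition of the reporter signal at or above 50%; inactive = inhibition below 50%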); details: HEK293-TLR3 RL24 IRF3 luciferase reporter, at 10 µM, stronger effect = higher value
[10] = target: Muscarinic acetylcholine receptor M4 (Homo sapiens) (UniProt P08173); test: compounds altering M4/GIRK thallium flux, either direction, primary screen, M4 allosteric agonist project, cell-based, HEK293 M4/GIRK, BTC-AM (AID 625;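 active = fluorescence slope after compound addition differing from the mean of all tested samples at 99.7% confidence, mostly higher but some lower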;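 also: thallium influx through GIRK channels coupled to M4 in HEK293 cells with BTC-AM dye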); details: at 10 µM, actives lie on both sides
Procedure, shortened: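 Material: M4/GIRK1/GIRK2 stable HEK293 cell line. Medium: pH 7.3 thallium assay buffer. Dosing: single compound concentration, 10 µM final. Schedule: 1 h dye loading, 2 min kinetic read. Measured by: kinetic fluorescence with BTC-AM dye. Read-out: post-addition slope, 15–24 s, of baseline-normalized fluorescence. Benchmarks: carbachol and DMSO controls.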

Sequence of Voltage-gated potassium channel subunit beta-2 (Rattus norvegicus) (P62483 whole entry, looked up): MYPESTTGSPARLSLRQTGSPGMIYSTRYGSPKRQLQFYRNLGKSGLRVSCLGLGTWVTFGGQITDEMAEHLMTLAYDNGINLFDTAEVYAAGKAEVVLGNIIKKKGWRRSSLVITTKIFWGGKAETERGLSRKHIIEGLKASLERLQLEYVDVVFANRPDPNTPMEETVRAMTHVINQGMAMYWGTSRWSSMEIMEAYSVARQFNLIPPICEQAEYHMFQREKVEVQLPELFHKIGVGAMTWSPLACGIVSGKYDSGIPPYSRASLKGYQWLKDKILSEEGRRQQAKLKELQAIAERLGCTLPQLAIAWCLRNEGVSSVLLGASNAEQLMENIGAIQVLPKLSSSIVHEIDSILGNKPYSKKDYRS
Sequence of Muscarinic acetylcholine receptor M4 (Homo sapiens) (P08173 whole entry, looked up): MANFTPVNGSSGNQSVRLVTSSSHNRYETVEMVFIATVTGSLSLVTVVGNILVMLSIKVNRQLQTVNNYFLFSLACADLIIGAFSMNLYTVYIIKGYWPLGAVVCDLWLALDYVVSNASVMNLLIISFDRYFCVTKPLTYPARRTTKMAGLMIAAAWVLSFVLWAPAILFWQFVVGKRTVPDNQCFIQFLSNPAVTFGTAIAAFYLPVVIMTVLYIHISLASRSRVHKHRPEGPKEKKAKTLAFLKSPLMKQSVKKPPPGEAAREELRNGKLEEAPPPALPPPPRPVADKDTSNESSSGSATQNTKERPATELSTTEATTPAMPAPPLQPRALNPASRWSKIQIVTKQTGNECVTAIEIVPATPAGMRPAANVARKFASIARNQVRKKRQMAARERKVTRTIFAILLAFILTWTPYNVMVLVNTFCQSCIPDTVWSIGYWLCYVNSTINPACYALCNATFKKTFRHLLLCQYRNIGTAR
Sequence of Alpha-2C adrenergic receptor (Homo sapiens) (P18825 whole entry, looked up): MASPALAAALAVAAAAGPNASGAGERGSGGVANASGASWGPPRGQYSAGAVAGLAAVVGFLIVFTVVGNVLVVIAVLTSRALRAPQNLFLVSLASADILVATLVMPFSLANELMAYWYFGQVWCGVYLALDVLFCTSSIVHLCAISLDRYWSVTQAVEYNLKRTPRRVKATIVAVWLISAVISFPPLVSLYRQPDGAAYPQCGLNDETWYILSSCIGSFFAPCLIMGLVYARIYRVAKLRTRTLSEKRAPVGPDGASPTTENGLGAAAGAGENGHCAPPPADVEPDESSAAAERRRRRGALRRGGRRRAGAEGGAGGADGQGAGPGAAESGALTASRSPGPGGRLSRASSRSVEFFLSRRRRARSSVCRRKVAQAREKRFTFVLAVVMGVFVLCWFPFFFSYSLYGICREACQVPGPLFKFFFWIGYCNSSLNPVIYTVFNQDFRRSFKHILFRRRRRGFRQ

Structure (SMILES)	cell count [1]	inhibition [1]	inhibition of aggregation [2]	nuclei count [2]	inhibition [3]	nuclei count [3]	fluorescence slope [4]	NADPH fluorescence slope [5]	slope [6]	outcome [7]	inhibition [8]	inhibition [9]	fluorescence slope [10]
CC1(C)CC(=O)C(C=NC(CCC(N)=O)C(=O)O)=C(O)C1 (centres undefined)	520	-22.3% (inactive)	-15.6% (inactive)	113%	54.4% (active)	93.1%	-0.382 (inactive)	-1e-05 (inactive)	0.00504 (inactive)	inactive	13.3% (inactive)	13.8% (inactive)	
CCOC(=O)c1cc(-c2ccccc2)sc1N	389	-0.7% (inactive)	3.4% (inactive)	102%	-104% (inactive)	107%	-0.351 (inactive)	-2e-05 (inactive)	0.0052 (inactive)	inactive	-40.8% (inactive)	-102% (inactive)	
COc1ccc(-c2nnc(SCc3nnc(-c4ccc(Cl)cc4)o3)n2-c2ccccc2)cc1	565	-13.6% (inactive)	12.1% (inactive)	106%	17.2% (inactive)	138%	-0.398 (inactive)	-6.2e-05 (inactive)	0.00535 (inactive)	inactive	-45% (inactive)	-62.8% (inactive)	
CN(Cc1ccccc1)C(=O)c1cc(-c2ccc(Br)cc2)on1	318	2.4% (inactive)	14.9% (inactive)	107%	19.7% (inactive)	110%	-0.399 (inactive)	-3.6e-05 (inactive)	0.00441 (inactive)	inactive	-49.5% (inactive)	-116% (inactive)	
O=C(Nc1ccccc1Cl)c1c(F)c(F)c(F)c(F)c1F	407	5.5% (inactive)	2.9% (inactive)	103%	-166% (inactive)	116%	-0.479 (inactive)	-3e-05 (inactive)	0.00592 (inactive)	inactive	-7.6% (inactive)	-12.7% (inactive)	
COc1ccc(Br)cc1-c1noc(-c2ccccc2)n1	357	3% (inactive)	-25.4% (inactive)	102%	-51.1% (inactive)	109%	-0.371 (inactive)	-6.1e-05 (inactive)	0.00662 (inactive)	inactive	13.4% (inactive)	99.2% (active)	
Cc1cc(NC(=O)Cc2c(F)cccc2Cl)no1	586	-1.1% (inactive)	-15.9% (inactive)	99.9%	34.2% (inactive)	94.3%	-0.44 (inactive)	-2.5e-05 (inactive)	0.00621 (inactive)	inactive	14.4% (inactive)	19.6% (inactive)	
Cc1cc(NC(=O)CSc2nc3c(c(-c4cccnc4)c2C#N)CCC3)no1	595	-2.9% (inactive)	0.1% (inactive)	96.3%	15.2% (inactive)	88.6%	-0.337 (inactive)	-6.5e-05 (inactive)	0.00719 (inactive)	inactive	0.978% (inactive)	-3.11% (inactive)	
Cc1cc(=O)n2[nH]c(-c3ccc(Cl)cc3)cc2n1	540	-2.9% (inactive)	0% (inactive)	87.6%	46.6% (inactive)	69.3%	-0.42 (inactive)	-3.9e-05 (inactive)	0.0052 (inactive)	inactive	-16.8% (inactive)	-40.2% (inactive)	
COc1cccc2c(=O)cc(C)n(CC(=O)Nc3ccc(C)c(C)c3)c12	456	9.4% (inactive)	-8.4% (inactive)	50.1%	46.9% (inactive)	85.2%	-0.364 (inactive)	-4.9e-05 (inactive)	0.00483 (inactive)	inactive	0.857% (inactive)	-0.697% (inactive)	
Cn1c(CSc2nc3ccccc3s2)nnc1SCC(=O)NCCN1CCOCC1	487	4.5% (inactive)	-3.4% (inactive)	94.1%	-23% (inactive)	125%	-0.409 (inactive)	-8.1e-06 (inactive)	0.00477 (inactive)	inactive	-5.77% (inactive)	13.9% (inactive)	
COCCNC(=S)c1ccc(OC)cc1	318	4.7% (inactive)	1.2% (inactive)	121%	-41.9% (inactive)	123%	-0.362 (inactive)	-7.4e-05 (inactive)	0.00489 (inactive)	inactive	4.72% (inactive)	4.95% (inactive)	
COc1ccc(Cl)c(N2CCN(CCCNC(=O)Nc3ccc(C)cc3)CC2)c1	320	2.4% (inactive)	-10.7% (inactive)	98.8%	16% (inactive)	108%	-0.479 (inactive)	-5.7e-05 (inactive)	0.0037 (inactive)	inactive	2.1% (inactive)	-5.24% (inactive)	
CC(C)(C)NC(=O)C(Cc1ccccc1)NS(=O)(=O)c1cccc2nsnc12 (centres undefined)	721	-19.8% (inactive)	-37.6% (inactive)	113%	-49.9% (inactive)	112%	-0.413 (inactive)	1.1e-05 (inactive)	0.00438 (inactive)	inactive	3.22% (inactive)	8.45% (inactive)	
O=C(Nc1ccc2oc(Cc3ccc(Cl)cc3)nc2c1)c1cccnc1	396	6.7% (inactive)	-0.8% (inactive)	93.5%	-15% (inactive)	114%	-0.364 (inactive)	-2.3e-06 (inactive)	0.00427 (inactive)	inactive	14.7% (inactive)	7.42% (inactive)	
O=C(Nc1ccccc1)N(CCCN1CCOCC1)Cc1cc2cc3c(cc2[nH]c1=O)OCCO3	390	8% (inactive)	20.1% (inactive)	70.5%	-24.2% (inactive)	98.3%	-0.412 (inactive)	-4.1e-05 (inactive)	0.00525 (inactive)	inactive	-3.35% (inactive)	8.69% (inactive)	
CCOC(=O)c1ccccc1NC1CC(=O)N(c2ccccc2C)C1=O (centres undefined)	242	6.7% (inactive)	12.6% (inactive)	97.9%	8.6% (inactive)	94.8%	-0.262 (inactive)	9.8e-06 (inactive)	0.00569 (inactive)	inactive	-4.41% (inactive)	-8.61% (inactive)	
CCOC(=O)c1c(-c2ccc(C)o2)csc1NC(=O)CN1CCN(CC)CC1	393	-0.4% (inactive)	8.3% (inactive)	95.5%	-12.2% (inactive)	106%	-0.409 (inactive)	-3.8e-05 (inactive)	0.0051 (inactive)	inactive	11.4% (inactive)	22% (inactive)	
COCCCn1c(=N)c(C(=O)NCC2CCCO2)cc2c(=O)n3cccc(C)c3nc21 (centres undefined)	587	-8.8% (inactive)	-3.1% (inactive)	78.6%	28.1% (inactive)	67.6%	-0.0296 (active)	-1.3e-05 (inactive)	0.00471 (inactive)	inactive	11.6% (inactive)	21% (inactive)	
C=CCOc1ccc(CN(C)CC(=O)N(CC(C)C)c2c(N)n(CC(C)C)c(=O)[nH]c2=O)cc1	492	8.3% (inactive)	-8.7% (inactive)	101%	-77.8% (inactive)	123%	-0.452 (inactive)	-4.3e-05 (inactive)	0.00414 (inactive)	inactive	21.6% (inactive)	19.4% (inactive)	
COc1ccccc1OCc1ccc(C(=O)N2CCN(C(=O)c3ccco3)CC2)cc1	502	-32.6% (inactive)	6% (inactive)	98.6%	-92.1% (inactive)	103%	-0.416 (inactive)	-3e-05 (inactive)	0.00401 (inactive)	inactive	1.91% (inactive)	18% (inactive)	
Nc1ccc(S(=O)(=O)c2cccc(N)c2)cc1	655	-8.6% (inactive)	-8.8% (inactive)	81.5%	-2.1% (inactive)	108%	-0.435 (inactive)	-1.3e-05 (inactive)	0.00439 (inactive)	inactive	15.4% (inactive)	15.8% (inactive)	
O=C(C1CCN(S(=O)(=O)Cc2ccccc2)CC1)N1CCN(c2ncccn2)CC1	354	-9.2% (inactive)	0.1% (inactive)	67%	34.3% (inactive)	96.8%	-0.431 (inactive)	-0.000431 (inactive)			-3.88% (inactive)	-4.47% (inactive)	0.00525 (inactive)
COc1ccc(N2CCN(c3ncnc4c3cnn4-c3ccc(C)cc3C)CC2)cc1	683	-10.9% (inactive)	-20.3% (inactive)	117%	-33.1% (inactive)	98%	-0.558 (inactive)	-4.3e-05 (inactive)			5.2% (inactive)	-20.2% (inactive)	0.00551 (inactive)
CCN(Cc1cc2cc(OC)ccc2[nH]c1=O)C(=O)Cc1ccc(OC)cc1	369	1.8% (inactive)	-11.9% (inactive)	114%	-57.8% (inactive)	124%	-0.549 (inactive)	-9.8e-05 (inactive)			11.4% (inactive)	5.34% (inactive)	0.00319 (inactive)
O=S(=O)(NCc1ccco1)c1cccc2cccnc12	336	0% (inactive)	-18.3% (inactive)	111%	-65.9% (inactive)	103%	-0.551 (inactive)	-1.2e-05 (inactive)			13.3% (inactive)	13% (inactive)	0.00492 (inactive)
Cc1cccc(Cn2c(=O)n(Cc3ccco3)c(=O)c3ccccc32)c1	659	0.5% (inactive)	-10.9% (inactive)	122%	-39% (inactive)	113%	-0.608 (inactive)	-3.9e-05 (inactive)			0.06% (inactive)	-5.18% (inactive)	0.00404 (inactive)
